This note sets out measurements from ChEMBL document CHEMBL4428046 (J Med Chem, 2016).

Calls of active or inactive are those of the source. The calls are words filed in the database; no cut-off is given here.

The first assay concerns the target T1, Adenosine kinase (Homo sapiens, UniProt P55263). The experiment in a line: Inhibition of human adenosine kinase assessed as effect on reduced nicotinamide-adenine dinculeotide appearance at 500 nM using inosine as substrate in presence of NAD, ATP incubated for 4 hrs by IMPDH based coupled enzymatic assay based non-isotopic method. The procedure, abridged: (§1)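 Continuous coupled spectrophotometric assay at 37 °C: hAdK (2.2 mU) with IMPDH (20 mU/mL) in 100 mM Tris/HCl, 250 mM KCl, 10 mM MgCl2, with 2.5 mM NAD, 2.75 mM ATP and dithiothreitol; reaction started with 2.5 mM inosine, A340 read every 5 min for 4 h after baseline subtraction. Percent inhibition from the 0–40 min slope, normalized to 1% v/v DMSO vehicle; triplicate, repeated on a second plate.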
Target sequence in this assay (P55263 2-362 limits assumed): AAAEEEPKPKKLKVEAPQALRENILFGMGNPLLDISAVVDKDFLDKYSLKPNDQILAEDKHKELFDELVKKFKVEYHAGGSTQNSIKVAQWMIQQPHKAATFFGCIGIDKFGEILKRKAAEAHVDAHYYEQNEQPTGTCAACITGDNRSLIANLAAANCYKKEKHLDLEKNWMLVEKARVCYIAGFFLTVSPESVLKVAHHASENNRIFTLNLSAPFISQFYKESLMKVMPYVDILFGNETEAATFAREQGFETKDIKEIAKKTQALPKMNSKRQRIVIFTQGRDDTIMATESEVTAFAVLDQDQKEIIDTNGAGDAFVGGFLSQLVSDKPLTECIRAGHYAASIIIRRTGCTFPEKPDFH
What is called inhibition is the relative decrease from the control value, in per cent. On to `[N-]=[N+]=NC[C@@H]1[C@@H](O)[C@@H](O)C2(n3cc(I)c4c(N)ncnc43)C[C@@H]12` (single isomer, unassigned), for which the inhibition was 6.8%.

On to `NC[C@@H]1[C@@H](O)[C@@H](O)C2(n3cc(I)c4c(N)ncnc43)C[C@@H]12` (single isomer, unassigned), for which the inhibition was -2%.

For `C[C@@H]1[C@@H](O)[C@@H](O)[C@@]2(n3cc(-c4ccccc4)c4c(Nc5ccc(F)cc5)ncnc43)C[C@@H]12`, the inhibition is 85.2%.

Regarding `OC[C@@H]1[C@@H](O)[C@@H](O)[C@@]2(n3cc(I)c4c(Cl)ncnc43)C[C@@H]12`, the inhibition stood at 15.6%.

With `Nc1ncnc2c1c(I)cn2[C@]12C[C@H]1[C@H](CO)[C@@H](O)[C@H]2O`, the inhibition was 8.8%.

With `OC[C@@H]1[C@@H](O)[C@@H](O)[C@@]2(n3cc(-c4ccccc4)c4c(Nc5ccccc5)ncnc43)C[C@@H]12`, the inhibition stood at 82.2%.

The next assay has as its target T1, Adenosine kinase. The experiment in a line: Substrate activity at human adenosine kinase assessed as compound phosphorylation at 1 uM incubated for 4 hrs by LC-MS method. The procedure, abridged:
(§2)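 Under conditions similar to the coupled kinase assay, hAdK was incubated 4 h with test nucleoside at 1 μM, with or without substrate, alongside a no-compound control. Nucleosides and their phosphorylated products were identified and measured qualitatively by LC-MS in negative and positive ion modes.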
Target sequence in this assay (P55263 2-362 limits assumed): as above
Regarding `Nc1ncnc2c1c(I)cn2[C@]12C[C@H]1[C@H](CO)[C@@H](O)[C@H]2O`, the result was inactive.

In another assay the target is T1, Adenosine kinase. The experiment in a line: Inhibition of human adenosine kinase in presence of inosine as substrate at 1 uM incubated for 4 hrs by LC-MS method. The gist of the method: as §2
Target sequence in this assay (P55263 2-362 limits assumed): as above
With `Nc1ncnc2c1c(I)cn2[C@]12C[C@H]1[C@H](CO)[C@@H](O)[C@H]2O`, the inhibition result is “inactive”.

The target in another assay is T1, Adenosine kinase. Nature of the assay: Inhibition of human adenosine kinase assessed as effect on reduced nicotinamide-adenine dinculeotide appearance at 20 uM using inosine as substrate in presence of NAD, ATP incubated for 4 hrs by IMPDH based coupled enzymatic assay based non-isotopic method. The gist of the method: as §1
Target sequence in this assay (P55263 2-362 limits assumed): as above
In the case of `[N-]=[N+]=NC[C@@H]1[C@@H](O)[C@@H](O)C2(n3cc(I)c4c(N)ncnc43)C[C@@H]12` (single isomer, unassigned), the inhibition is 75.1%.

As for `NC[C@@H]1[C@@H](O)[C@@H](O)C2(n3cc(I)c4c(N)ncnc43)C[C@@H]12` (single isomer, unassigned), the inhibition turned out to be 36%.

As to `C[C@@H]1[C@@H](O)[C@@H](O)[C@@]2(n3cc(-c4ccccc4)c4c(Nc5ccc(F)cc5)ncnc43)C[C@@H]12`, the inhibition is 88%.

As for `OC[C@@H]1[C@@H](O)[C@@H](O)[C@@]2(n3cc(I)c4c(Cl)ncnc43)C[C@@H]12`, the inhibition was 68.9%.

As for `Nc1ncnc2c1c(I)cn2[C@]12C[C@H]1[C@H](CO)[C@@H](O)[C@H]2O`, the inhibition came to 41.7%.

For the compound `OC[C@@H]1[C@@H](O)[C@@H](O)[C@@]2(n3cc(-c4ccccc4)c4c(Nc5ccccc5)ncnc43)C[C@@H]12`, the inhibition turned out to be 88.1%.

For another assay, the target named is T1, Adenosine kinase. Nature of the assay: Inhibition of human adenosine kinase assessed as effect on reduced nicotinamide-adenine dinculeotide appearance at 100 nM using inosine as substrate in presence of NAD, ATP incubated for 4 hrs by IMPDH based coupled enzymatic assay based non-isotopic method. The gist of the method: as §1
Target sequence in this assay (P55263 2-362 limits assumed): as above
On to `[N-]=[N+]=NC[C@@H]1[C@@H](O)[C@@H](O)C2(n3cc(I)c4c(N)ncnc43)C[C@@H]12` (single isomer, unassigned), for which the inhibition worked out at 6.1%.

`NC[C@@H]1[C@@H](O)[C@@H](O)C2(n3cc(I)c4c(N)ncnc43)C[C@@H]12` (single isomer, unassigned): the inhibition came to 8.4%.

As to `C[C@@H]1[C@@H](O)[C@@H](O)[C@@]2(n3cc(-c4ccccc4)c4c(Nc5ccc(F)cc5)ncnc43)C[C@@H]12`, the inhibition was determined as 39%.

`OC[C@@H]1[C@@H](O)[C@@H](O)[C@@]2(n3cc(I)c4c(Cl)ncnc43)C[C@@H]12`: the inhibition amounted to 6.6%.

As for `Nc1ncnc2c1c(I)cn2[C@]12C[C@H]1[C@H](CO)[C@@H](O)[C@H]2O`, the inhibition was determined as 1.1%.

As for `OC[C@@H]1[C@@H](O)[C@@H](O)[C@@]2(n3cc(-c4ccccc4)c4c(Nc5ccccc5)ncnc43)C[C@@H]12`, the inhibition came out at 41%.

A further assay concerns the target T1, Adenosine kinase. The experiment in a line: Inhibition of human adenosine kinase assessed as reduction in conversion of adenosine to AMP.
Target sequence in this assay (P55263 whole entry): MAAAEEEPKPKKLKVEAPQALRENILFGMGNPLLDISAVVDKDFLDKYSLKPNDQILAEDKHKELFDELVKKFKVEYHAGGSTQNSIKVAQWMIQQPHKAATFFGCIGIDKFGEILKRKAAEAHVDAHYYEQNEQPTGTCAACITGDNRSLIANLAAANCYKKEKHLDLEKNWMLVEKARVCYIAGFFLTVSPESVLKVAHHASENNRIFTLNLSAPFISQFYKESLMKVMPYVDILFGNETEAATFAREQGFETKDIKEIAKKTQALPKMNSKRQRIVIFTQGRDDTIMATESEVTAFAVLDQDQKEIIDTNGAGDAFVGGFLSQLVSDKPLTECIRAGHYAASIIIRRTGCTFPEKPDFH
For orientation: IC50 means the midpoint of a concentration-inhibition curve. As to `Nc1ncnc2c1c(I)nn2[C@@H]1O[C@H](CO)[C@@H](O)[C@H]1O`, the IC50 came to 0.04 µM.

The target in another assay is T1, Adenosine kinase. Nature of the assay: Inhibition of human adenosine kinase assessed as effect on reduced nicotinamide-adenine dinculeotide appearance at 50 uM using inosine as substrate in presence of NAD, ATP incubated for 4 hrs by IMPDH based coupled enzymatic assay based non-isotopic method. The procedure, abridged:
as §1
Target sequence in this assay (P55263 2-362 limits assumed): as the sequence (P55263 2-362 limits assumed) above
In the case of `[N-]=[N+]=NC[C@@H]1[C@@H](O)[C@@H](O)C2(n3cc(I)c4c(N)ncnc43)C[C@@H]12` (single isomer, unassigned), the inhibition turned out to be 80.5%.

Consider `NC[C@@H]1[C@@H](O)[C@@H](O)C2(n3cc(I)c4c(N)ncnc43)C[C@@H]12` (single isomer, unassigned), for which the inhibition amounted to 50.9%.

For `C[C@@H]1[C@@H](O)[C@@H](O)[C@@]2(n3cc(-c4ccccc4)c4c(Nc5ccc(F)cc5)ncnc43)C[C@@H]12`, the inhibition came out at 86.9%.

As for `OC[C@@H]1[C@@H](O)[C@@H](O)[C@@]2(n3cc(I)c4c(Cl)ncnc43)C[C@@H]12`, the inhibition was 76.5%.

With `Nc1ncnc2c1c(I)cn2[C@]12C[C@H]1[C@H](CO)[C@@H](O)[C@H]2O`, the inhibition is 58.2%.

As to `OC[C@@H]1[C@@H](O)[C@@H](O)[C@@]2(n3cc(-c4ccccc4)c4c(Nc5ccccc5)ncnc43)C[C@@H]12`, the inhibition was 88.3%.

The next assay concerns the target T1, Adenosine kinase. The experiment in a line: Inhibition of human adenosine kinase assessed as effect on reduced nicotinamide-adenine dinculeotide appearance using inosine as substrate in presence of NAD, ATP incubated for 4 hrs by IMPDH based coupled enzymatic assay based non-isotopic method.
Target sequence in this assay (P55263 whole entry): as the sequence (P55263 whole entry) above
In the case of `C[C@@H]1[C@@H](O)[C@@H](O)[C@@]2(n3cc(-c4ccccc4)c4c(Nc5ccc(F)cc5)ncnc43)C[C@@H]12`, the IC50 amounted to 0.11 µM.
